Results published in publication PMC5557381 (European journal of medicinal chemistry, 2015).

Tests used:
cyclooxygenase-2 = experiment: Host-factor reporter assay pCOX-2-FLuc in MH-14 cells; type: cell-based; conditions: 5, 10 and 25 µM, 48 h
How it was run: (§1)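 MH-14 hepatoma cells stably carrying an HCV gt 1b subgenomic replicon were transfected with 300 ng of the gene-specific luciferase reporter plasmid. At 16 h post-transfection, cells were exposed to test compound or to DMSO as control for 48 h. Luciferase activity was then read, with transfection efficiency normalised to Renilla luciferase expression.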

[1] = test system: anti-oxidant response element; experiment: Host-factor reporter assay p3xARE-Luc in MH-14 cells; type: cell-based; conditions: 5, 10 and 25 µM, 48 h
How it was run: as §1

[2] = test system: HCV IRES mediated translation; experiment: HCV IRES mediated translation dual luciferase reporter assay in Huh7.5 cells; type: cell-based, Hepatitis C virus; conditions: data not shown
HCV NS3 helicase (NS3h) = HCV NS3 helicase (NS3h) (Hepatitis C virus genotype 1b, UniProt Q9WMX2); experiment: Molecular beacon based NS3 helicase assay; type: biochemical; conditions: concentrations as high as 500 µM, data not shown
heme oxygenase-1 = experiment: Host-factor reporter assay pHO-1-Luc in MH-14 cells; type: cell-based; conditions: 5, 10 and 25 µM, 48 h
How it was run: as §1

[3] = test system: interferon-stimulated response element; experiment: Host-factor reporter assay pISRE-Luc in MH-14 cells; type: cell-based; conditions: 5, 10 and 25 µM, 48 h
How it was run: as §1

[4] = target: HCV NS5B polymerase (NS5BCΔ21) (Hepatitis C virus genotype 1b, UniProt Q9WMX2); experiment: NS5B RdRp primer-dependent elongation assay; type: biochemical; conditions: 50 µM, preliminary assay, data not shown
[5] = test system: MH-14 cells carrying stably replicating HCV sub genomic replicon gt 1b; experiment: HCV RNA by quantitative RT-PCR in reporter free MH-14 cells; type: cell-based, Hepatitis C virus genotype 1b; conditions: Hepatitis C virus, GT1B, MH14, read-out: EC50, HCV RNA in MH-14 cells

c1ccc(Cn2c(-c3ccccc3)cc3c2CCCC3)cc1 [Compound 39]
Effect on cyclooxygenase-2 reporter (cyclooxygenase-2): no effect | Effect on anti-oxidant response element reporter [1]: no effect | Effect on HCV IRES mediated translation [2]: no effect | Inhibition of NS3 helicase unwinding of a DNA substrate (HCV NS3 helicase (NS3h)): no effect | Effect on heme oxygenase-1 reporter (heme oxygenase-1): no effect | Effect on interferon-stimulated response element reporter [3]: no effect | Inhibition of NS5B RdRp activity [4]: no effect | EC50 [5]: 3.13 µM
